According to ChEMBL document CHEMBL1155357, “The synthesis of 2- and 3-aryl indoles and 1,3,4,5-tetrahydropyrano[4,3-b]indoles and their antibacterial and antifungal activity” (2009):
In brackets after ≈: the same amount, converted by molar mass. Activity calls are given as the source filed them. The rule behind the calls is not given here.

How the values were obtained:
Staphylococcus aureus [1] = test: Antimicrobial activity against Staphylococcus aureus ATCC 6538 after 6 hrs; type: functional; details: ATCC 6538, 6 h
Outline: (§1)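 Broth microdilution MIC. Compounds were dissolved in acetone at a 5 mg/mL starting concentration, added to wells containing sterile water, then serially doubled down. Inoculum was 1 × 10⁶ CFU/mL, incubated 37 °C for 24 h. Then 0.2 mg/mL p-iodonitrotetrazolium violet was added and colour read after 6 h. MIC was the lowest concentration without growth. Acetone and ciprofloxacin (starting 0.01 mg/mL) served as controls. At least triplicate, on consecutive days.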

Cryptococcus neoformans [2] = test: Antimicrobial activity against Cryptococcus neoformans ATCC 90112 after 24 hrs; type: functional; details: ATCC 90112, 24 h
Outline: (§2)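 Yeast MIC by serial doubling dilution. Compounds were dissolved in acetone at a 5 mg/mL starting concentration into sterile-water wells. Inoculum was 1 × 10⁶ CFU/mL at 37 °C for 24 h plus a further 24 h. Then 0.2 mg/mL p-iodonitrotetrazolium violet was added and colour read after 24 h. MIC was the lowest concentration showing no growth. Acetone and amphotericin B (starting 0.01 mg/mL) served as controls. At least triplicate, on consecutive days.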

Escherichia coli [3] = test: Antimicrobial activity against Escherichia coli ATCC 8739 after 6 hrs; type: functional; details: ATCC 8739, 6 h; outline: as §1
Candida albicans = test: Antimicrobial activity against Candida albicans ATCC 10231 after 24 hrs; type: functional; details: ATCC 10231, 24 h; outline: as §2
Bacillus cereus = test: Antimicrobial activity against Bacillus cereus ATCC 11778 after 6 hrs; type: functional; details: ATCC 11778, 6 h; outline: as §1
Klebsiella pneumoniae = test: Antimicrobial activity against Klebsiella pneumoniae ATCC 13831 after 6 hrs; type: functional; details: ATCC 13831, 6 h; outline: as §1
Staphylococcus aureus [4] = test: Antimicrobial activity against Staphylococcus aureus ATCC 6538 at 1250 ug/mL after 6 hrs; type: functional, organism-based
Cryptococcus neoformans [5] = test: Antimicrobial activity against Cryptococcus neoformans ATCC 90112 at 1250 ug/mL after 24 hrs; type: functional, organism-based
Escherichia coli [6] = test: Antimicrobial activity against Escherichia coli ATCC 8739 at 1250 ug/mL after 6 hrs; type: functional, organism-based

| Compound | MIC (Staphylococcus aureus [1]) [µg/mL] | MIC (Cryptococcus neoformans [2]) [µg/mL] | MIC (Escherichia coli [3]) [µg/mL] | MIC (Candida albicans) [µg/mL] | MIC (Bacillus cereus) [µg/mL] | MIC (Klebsiella pneumoniae) [µg/mL] | Activity (Staphylococcus aureus [4]) | Activity (Cryptococcus neoformans [5]) | Activity (Escherichia coli [6]) |
| --- | --- | --- | --- | --- | --- | --- | --- | --- | --- |
| COc1ccc2[nH]c(-c3cc(OC)c(OC)c(OC)c3)cc2c1 | 313 (≈ 999 µM) | 32.5 (≈ 104 µM) | 625 (≈ 1990 µM) | 156 (≈ 498 µM) | 156 (≈ 498 µM) | 313 (≈ 999 µM) | – | – | – |
| COc1ccc2[nH]cc(-c3ccccc3C=O)c2c1 | 156 (≈ 621 µM) | 313 (≈ 1250 µM) | 235 (≈ 935 µM) | 156 (≈ 621 µM) | 78 (≈ 310 µM) | 313 (≈ 1250 µM) | – | – | – |
| c1ccc2[nH]c(-c3cccc4ccccc34)cc2c1 | 625 (≈ 2570 µM) | 625 (≈ 2570 µM) | 938 (≈ 3860 µM) | 156 (≈ 641 µM) | 625 (≈ 2570 µM) | 313 (≈ 1290 µM) | – | – | – |
| COc1ccc(-c2cc3ccccc3[nH]2)cc1 | 635 (≈ 2840 µM) | 58.5 (≈ 262 µM) | 625 (≈ 2800 µM) | 156 (≈ 699 µM) | 156 (≈ 699 µM) | 313 (≈ 1400 µM) | – | – | – |
| COc1cc(-c2c[nH]c3ccccc23)cc(OC)c1OC | – | 29.3 (≈ 103 µM) | 313 (≈ 1100 µM) | 313 (≈ 1100 µM) | 235 (≈ 829 µM) | 313 (≈ 1100 µM) | inactive | – | – |
| COc1ccc2[nH]c(-c3ccccc3C)cc2c1 | 235 (≈ 990 µM) | – | 468 (≈ 1970 µM) | 313 (≈ 1320 µM) | 156 (≈ 657 µM) | 313 (≈ 1320 µM) | – | – | – |
| c1ccc(-c2cc3ccccc3[nH]2)cc1 [2-PHENYL-1H-INDOLE] | 469 (≈ 2430 µM) | 625 (≈ 3230 µM) | 1250 (≈ 6470 µM) | 156 (≈ 807 µM) | 625 (≈ 3230 µM) | 313 (≈ 1620 µM) | – | – | – |
| COc1cc(-c2c[nH]c3ccccc23)c(OC)cc1Br | 156 (≈ 470 µM) | 261 (≈ 786 µM) | 469 (≈ 1410 µM) | 156 (≈ 470 µM) | 235 (≈ 707 µM) | 313 (≈ 942 µM) | – | – | – |
| COc1ccc(-c2c[nH]c3ccc(OC)cc23)cc1 | 313 (≈ 1240 µM) | 29.3 (≈ 116 µM) | 521 (≈ 2060 µM) | 156 (≈ 616 µM) | 156 (≈ 616 µM) | 261 (≈ 1030 µM) | – | – | – |
| COc1ccc2[nH]cc(-c3ccccc3)c2c1 | 39.1 (≈ 175 µM) | 235 (≈ 1050 µM) | 625 (≈ 2800 µM) | 78 (≈ 349 µM) | 15.6 (≈ 69.9 µM) | 313 (≈ 1400 µM) | – | – | – |
| COc1cc(-c2cc3ccccc3[nH]2)cc(OC)c1OC | 469 (≈ 1660 µM) | 313 (≈ 1100 µM) | 313 (≈ 1100 µM) | 117 (≈ 413 µM) | 20 (≈ 70.6 µM) | 391 (≈ 1380 µM) | – | – | – |
| COc1ccc2[nH]c(-c3ccccc3)cc2c1 | 156 (≈ 699 µM) | – | – | 469 (≈ 2100 µM) | 3.9 (≈ 17.5 µM) | 469 (≈ 2100 µM) | – | inactive | inactive |
| COc1ccc(-c2cc3cc(OC)ccc3[nH]2)cc1 | 625 (≈ 2470 µM) | – | – | 235 (≈ 928 µM) | 313 (≈ 1240 µM) | 313 (≈ 1240 µM) | – | – | inactive |
| c1ccc(-c2c[nH]c3ccccc23)cc1 [3-PHENYLINDOLE] | 39 (≈ 202 µM) | 65.1 (≈ 337 µM) | 156 (≈ 807 µM) | 19.5 (≈ 101 µM) | 19.5 (≈ 101 µM) | 469 (≈ 2430 µM) | – | – | – |
| COc1ccc(-c2c[nH]c3ccccc23)cc1 | 469 (≈ 2100 µM) | 78 (≈ 349 µM) | – | 156 (≈ 699 µM) | 625 (≈ 2800 µM) | 208 (≈ 932 µM) | – | – | inactive |
| COc1ccc2[nH]cc(-c3cc(OC)c(OC)c(OC)c3)c2c1 | 313 (≈ 999 µM) | 29.3 (≈ 93.5 µM) | 313 (≈ 999 µM) | 313 (≈ 999 µM) | 156 (≈ 498 µM) | 313 (≈ 999 µM) | – | – | – |
| COc1ccc2[nH]cc(-c3ccccc3C(C)=O)c2c1 | 625 (≈ 2360 µM) | 39 (≈ 147 µM) | 313 (≈ 1180 µM) | 235 (≈ 886 µM) | 156 (≈ 588 µM) | 313 (≈ 1180 µM) | – | – | – |
| COc1ccc2[nH]cc(-c3ccccc3C)c2c1 | 29.3 (≈ 123 µM) | 625 (≈ 2630 µM) | 313 (≈ 1320 µM) | 117 (≈ 493 µM) | 19.5 (≈ 82.2 µM) | 313 (≈ 1320 µM) | – | – | – |
